Measured values taken from article PMC3375352 (Journal of Medicinal Chemistry, 2012).

Tests used:
[1] = tested on: nuclear DNA of HeLa cells; assay: intracellular DNA platination by GFAAS; assay type: cell-based, human; settings: 100 µM for 4 h, then 16 h in platinum-free medium
Outline: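 Five million HeLa cells were seeded, treated next day, and floating plus attached cells were pooled (trypsin), pelleted at 4 °C and washed with ice-cold PBS. Cells were lysed in DNAzol with 100 µg/mL RNase A. DNA was ethanol-precipitated, redissolved in 8 mM NaOH and quantified by UV-visible spectroscopy, and Pt was measured by GFAAS (pmol Pt/µg DNA). Values are means ± SD of ≥3 experiments.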

HeLa cells = assay: cellular platinum uptake by GFAAS; assay type: cell-based, human; settings: 10 µM, 4 h exposure
Outline: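 HeLa cells were seeded at 3×10⁵ cells/well, grown 48 h, then exposed to test compound (10 µM final) for 4 h. Cell-free medium wells served as blanks for nonspecific Pt adsorption, and parallel wells were trypsinised and counted with trypan blue. Wells were washed twice with pH 7.4 PBS and digested in hot (≈90 °C) concentrated nitric acid for 2 h. Pt was measured by GFAAS, blank-subtracted and normalised per cell; errors were derived by error propagation.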

[2] = tested on: U2OS (human osteosarcoma); assay: MTT cytotoxicity assay, U2OS; assay type: cell-based; settings: read-out: IC50 U2OS, 72 h continuous treatment
Outline: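 Cells were grown as adherent monolayers in DMEM with 10% FBS and 1% penicillin/streptomycin at 37 °C, humidified 5% CO₂. 2000 cells/well were seeded and left for 24 h. Medium was replaced with test compound dilutions from 1–3 mM aqueous stocks for 72 h. MTT (0.8 mg/mL in DMEM) was added for 4 h, and formazan was dissolved in DMSO with 10% pH 10.5 glycine buffer. A555 was normalised to Pt-free controls and IC50 interpolated from % viability curves. Values are means of ≥3 independent experiments, each with six replicates per concentration; errors are standard deviations.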

[3] = cited from earlier work

Compound	Pt/DNA [1]	HeLa Cellular Uptake (HeLa cells)	IC50 [2]	stability in water [3]
N.N.[Cl][Pt][Cl] [cisplatin, cis-diamminedichloroplatinum(II)]	1.58 ± 0.97 pmol/µg	14 ± 2 ng Pt/10^6 cells	5 ± 2 µM	–
N.N.O=C([O-])C1(C(=O)[O-])CCC1.[Pt+2] [carboplatin]	–	–	–	stable for up 60 d
